Shown are actives, neighbours in structure and some others; about 11% of the full set was active somewhere.
RORa activator: RORA (human) activation | P35398 | CHO-K1 Gal4-RORA LBD luciferase reporter, luminescence; percent increase over mock-subtracted basal signal | activation, % at 10 µM | 65,000 tested, 1.5% active;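 active = activation above the mean of all tested compounds plus 3 SD, cut at about 49% in these data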
Target sequence (P35398 whole entry, looked up, the tested form may be a part): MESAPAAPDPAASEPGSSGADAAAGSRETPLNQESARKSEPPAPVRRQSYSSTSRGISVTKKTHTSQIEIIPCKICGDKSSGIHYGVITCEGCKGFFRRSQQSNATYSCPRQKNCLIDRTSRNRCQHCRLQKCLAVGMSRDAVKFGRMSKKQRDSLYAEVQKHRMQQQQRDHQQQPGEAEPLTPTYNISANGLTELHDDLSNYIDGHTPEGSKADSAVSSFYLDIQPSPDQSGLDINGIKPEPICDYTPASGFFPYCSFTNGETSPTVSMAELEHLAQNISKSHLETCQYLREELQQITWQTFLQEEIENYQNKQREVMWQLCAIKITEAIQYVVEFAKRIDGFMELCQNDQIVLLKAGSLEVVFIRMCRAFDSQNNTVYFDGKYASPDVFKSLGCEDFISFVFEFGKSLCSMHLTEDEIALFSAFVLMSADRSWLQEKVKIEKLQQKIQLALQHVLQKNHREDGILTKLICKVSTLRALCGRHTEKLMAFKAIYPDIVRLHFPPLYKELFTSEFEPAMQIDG
M1 ag: agonists of M1 muscarinic receptor | CHO-M1 cells, Fluo-4 calcium fluorescence, agonist mode; active compounds read high | B-score at 10 µM | 64,000 tested, 3% active | AID 626;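 active = fluorescence rise, raw or as B-score row- and column-corrected plate score, outside the 99.7% band of its plate's samples, either direction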
mHtt clearance: mutant huntingtin protein clearance | inhibition, % at 1.5 µM | AID 853 | HeLa Exon1htt(103Q)mCFP, aggregate imaging; zero = plate's median compound well | 47,000 tested, 0.42% active;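 active = inhibition of aggregate fluorescence above about 70%, also judged a hit by eye on the cell image, limit read from the data, passing the limit was not always enough; inconclusive = no rule stated for this call; inactive = not judged a hit on image review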;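 also: cells exposed to compound for three days before fixation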
M1 antagonist: blocks the rat M1 muscarinic receptor response to acetylcholine. P08482. CHO-M1 cells, Fluo-4 calcium, ACh EC80 antagonist mode; active compounds read low. B-score at 10 µM. 64,000 tested, 3.4% active. AID 628;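 active = calcium fluorescence response, raw or row-and-column corrected B-score, differing from the plate sample mean either way at a set confidence level, mostly lower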
SF1 activator: activators of human nuclear receptor SF-1 | 65,000 tested, 1.9% active | CHO-K1 Gal4-SF-1 LBD luciferase reporter; % increase over DMSO SF-1-specific signal | activation, % at 10 µM | AID 522 | Q13285;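 active = activation above the mean activation of all tested compounds plus 3 SD, cut at about 50% in these data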
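Assay system: CHO-K1 cells co-transfected with Gal4 DBD–human SF-1 LBD, 5xGal4 luciferase reporter; doses: 10 µM only; incubation: 20 h compound exposure at 37 °C after 1 h cell settling; signal: luciferase light emission; evaluation: percent activation versus DMSO; repeats: one test per compound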
D1 allo mod: allosteric modulators of human D1 dopamine receptor; B-score at 10 µM; HEK293 D1, CRE-luciferase, dopamine EC30 potentiation; actives deviate in either direction; AID 641; 58,000 tested, 5.9% active; P21728;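 active = luminescence count or its row- and column-corrected plate score outside the 99.7% band of the plate's sample wells, on either side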
M1 ag confirm: rat M1 muscarinic agonism, confirmation | shares compounds with M1 ag | CHO-M1 cells, Fluo-4 calcium fluorescence, agonist mode; actives lie on both sides | fluorescence change (max-min) at 10 µM | 1,700 tested, 19% active | AID 1488;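 active = fluorescence change differs from the solvent-only DMSO control mean at a set confidence level in both duplicate runs; inconclusive = differs from solvent-only control mean in just one of two runs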;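 also: an EC20 dose of acetylcholine follows compound addition during the same imaging run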
M4 ag counter: rat M4 muscarinic agonism, M1 counter-screen | fluorescence change (max-min) at 10 µM | AID 1741 | shares compounds with M1 ag | CHO M4/Gqi5 cells, Fluo-4 calcium fluorescence, agonist mode; actives lie on both sides | 1,700 tested, 9% active;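 active = fluorescence change differing from the plate's solvent-only control wells at 99.7% confidence in both duplicates, whether higher or lower; inconclusive = differs from solvent controls in only one of two duplicates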
Each line names hits and unclear results; the compound was inactive in the other large screens (follow-up assays come after a bar, where shown).

OCCCc1nc2n(n1)C(c1ccccc1Cl)C=C(c1cccs1)N2 (centres undefined)	M1 ag 33.5 (no result: mHtt clearance) | M1 ag confirm 206 | M4 ag counter 197
CCOC(=O)c1ccc(-n2c(=O)[nH]c3ccccc3c2=O)cc1	M1 ag -1.99 (no result: mHtt clearance) | M1 ag confirm inconclusive | M4 ag counter inactive
O=C1NCCCC1C(=O)N1CCN(C(=O)C2CCCNC2=O)CC1 (centres undefined)	none (no result: mHtt clearance)
Cc1cc(-n2c(C)cc(C(=O)CSc3ncnc4ccccc34)c2C)no1	M1 ag 7, D1 allo mod -3.17 (no result: mHtt clearance) | M1 ag confirm inactive | M4 ag counter inconclusive
COc1ccc(CCNc2ncnc3c2oc2ccccc23)cc1OC	M1 ag 7.05, M1 antagonist -4.07 | M1 ag confirm inactive | M4 ag counter inactive
Cc1ccc(S(=O)(=O)NC(=O)COc2ccccc2C(N)=O)cc1	none (no result: D1 allo mod)
Cc1ccc(C)c(-c2nnc(OCC(=O)Nc3cc(C)on3)c3ccccc23)c1	none (no result: mHtt clearance)
CCSc1nc2ccccc2n1CC(=O)N1CCOCC1	none (no result: RORa activator, mHtt clearance, SF1 activator)
O=C(Nc1ccc(O)cc1)c1cc2n(n1)C(C(F)(F)F)CC(c1ccco1)N2 (centres undefined)	M1 ag -2.3 (no result: mHtt clearance) | M1 ag confirm inactive | M4 ag counter inactive
Cc1ccc(Cn2nnc3c(=O)n(Cc4ccccc4C)cnc32)cc1	none (no result: mHtt clearance)
CCCCn1c(NC(=O)c2ccccc2Cl)c(C#N)c2nc3ccccc3nc21	M1 ag 20 (no result: mHtt clearance) | M1 ag confirm 59 | M4 ag counter inactive
COC(=O)c1ccc(NC(=O)C2CCCN2S(=O)(=O)c2ccc(F)cc2)cc1 (centres undefined)	none
O=C(CN1CCOCC1)Nc1ccccc1-c1ccccc1	none
CCC(Sc1nc(C)cc(=O)[nH]1)C(=O)Nc1nc2c(s1)CCCC2 (centres undefined)	none (no result: mHtt clearance)
CCOC(=O)C1CCN(C(c2cccnc2)c2c(NC(=O)c3ccco3)sc(C)c2C)CC1 (centres undefined)	none (no result: mHtt clearance)
CC(C)Cn1c(N)c(C(=O)CSc2ccc3c(c2)OCCO3)c(=O)n(C)c1=O	none (no result: mHtt clearance)
COc1ccc(-n2cnnc2SCc2csc(-c3ccccc3)n2)cc1	none (no result: mHtt clearance)
CCOc1cccc(-c2nnc3sc(C4CCCCC4)nn23)c1	none (no result: D1 allo mod)
COC(=O)Nc1ccc2ncn(C)c(=O)c2c1	none (no result: RORa activator, M1 ag, M1 antagonist, SF1 activator, D1 allo mod)
CCOC(=O)CSC1=C(C#N)C(c2ccc(Cl)cc2)CC(=O)N1 (centres undefined)	M1 ag 3.01 | M1 ag confirm inactive | M4 ag counter inconclusive
CCN(CC)P1(=O)OC(c2cc(OC)c(OC)c(OC)c2)=Nc2c1c(C)nn2-c1ccccc1 (centres undefined)	M1 ag 4.42 (no result: mHtt clearance) | M1 ag confirm inactive | M4 ag counter inactive
CCC(=O)Nc1cc2c(cc1C(C)=O)OCCO2	none (no result: mHtt clearance)
CCOC(=O)Nc1ccc2c(c1)N(C(=O)OC)c1ccccc1CC2	none
COc1ccc(CNCCNC(=O)c2ccco2)c(OC)c1OC	none (no result: mHtt clearance)
Cc1c(-c2ccccc2)sc(N)c1C(=O)N1CCOCC1	none
COc1ccc(N2CCN(C(=O)c3ccc(CS(=O)(=O)c4ccc(OC)cc4)o3)CC2)cc1	mHtt clearance inconclusive
CCOC(=O)Cc1csc(NC(=O)CSc2nnc(-n3nc(C)cc3C)c3ccccc23)n1	M1 ag 4.71 | M1 ag confirm inactive | M4 ag counter inactive
Cc1nc2sccn2c1-c1csc(NCc2ccccc2)n1	M1 ag 8.3 | M1 ag confirm inactive | M4 ag counter inconclusive
O=C(Nc1ccc(N2CCOCC2)cc1)c1cn2ccccc2n1	none (no result: RORa activator, M1 ag, M1 antagonist, SF1 activator, D1 allo mod)
CC(=O)N(Cc1ccccc1)c1ncc2c(n1)c(=O)c(C#N)c1ccccn12	M1 ag 4 (no result: mHtt clearance) | M1 ag confirm 64 | M4 ag counter inactive
CN(C)c1nc(-c2ccccc2)c2cnn(Cc3ccccc3)c2n1	none (no result: mHtt clearance)
Cn1c(=O)c2c(nc(NCc3ccccc3)n2CCCc2ccccc2)n(C)c1=O	M1 ag 14.5, M1 antagonist 2.48, D1 allo mod -3.06 | M1 ag confirm inconclusive | M4 ag counter inactive
COc1ccc(N2CC(C)Cn3c2nc2c3c(=O)[nH]c(=O)n2C)cc1 (centres undefined)	none
COc1ccc2nc(N3CCC(O)CC3)c(C#N)cc2c1	M1 ag 55 | M1 ag confirm 198 | M4 ag counter 166
COc1ccc(S(=O)(=O)Cc2ccc(C(=O)NCCc3ccc(S(N)(=O)=O)cc3)o2)cc1	M1 ag 3.8 | M1 ag confirm inconclusive | M4 ag counter inactive
O=C(Nc1ccc(Cc2ccc(NC(=O)C3CC3)c(O)c2)cc1O)C1CC1	none (no result: mHtt clearance)
Cc1nc(NCCc2cnc[nH]2)c2oc3ccccc3c2n1	none (no result: mHtt clearance)
COc1ccc(S(=O)(=O)Cc2ccc(C(=O)N3CCN(c4ccc(Cl)cc4)CC3)o2)cc1	M1 ag 2.33 | M1 ag confirm inactive | M4 ag counter inactive
O=C(CN1CCOCC1)Nc1scc(-c2ccccc2)c1C(=O)N1CCOCC1	M1 ag 3.4 | M1 ag confirm inconclusive | M4 ag counter inactive
COc1ccc(C2C(C(C)=O)=C(C)N=c3s/c(=C/c4ccc5c(c4)OCO5)c(=O)n32)cc1 (centres undefined)	M1 ag 3.9 | M1 ag confirm inactive | M4 ag counter inactive
Cc1cc(C)n(-c2ccc(C(=O)OCC(=O)c3ccc(Br)s3)cc2)n1	none (no result: mHtt clearance)
CCC(C)(C)n1nnnc1CN(Cc1cc2cc(OC)ccc2[nH]c1=O)C1CCCC1	M1 ag 2.63 (no result: mHtt clearance, D1 allo mod) | M1 ag confirm inactive | M4 ag counter inactive
CCNc1nc(NCC)n2c(SCc3ccc(F)cc3)nnc2n1	none (no result: M1 ag, M1 antagonist, D1 allo mod)
N#Cc1ccc(NC(=O)Nc2ccc(Cl)cc2)cc1	M1 ag 3.1 (no result: mHtt clearance) | M1 ag confirm inactive | M4 ag counter inactive
CCOC(=O)c1ccc(Nc2nnc(C(C)(C)C)c(=O)[nH]2)cc1	M1 ag 3.54 | M1 ag confirm inactive | M4 ag counter inactive
O=C(NCc1ccc2c(c1)OCO2)C1CCN(c2ccc(S(=O)(=O)N3CCCC3)cc2)CC1	M1 ag 2.6 (no result: mHtt clearance, D1 allo mod) | M1 ag confirm inactive | M4 ag counter inactive
CCOC(=O)N1CCN(C(=O)c2ccc3nc(SCc4ccc(F)cc4)n(C)c3c2)CC1	M1 ag 4.02, M1 antagonist -2.78 (no result: D1 allo mod) | M1 ag confirm inconclusive | M4 ag counter inactive
COC(=O)COc1ccc(S(=O)(=O)NCc2ccncc2)cc1	M1 ag 2.7, M1 antagonist -2 (no result: mHtt clearance) | M1 ag confirm inactive | M4 ag counter inconclusive
C=CCn1c(O)c(CN2CCOCC2)c(C)c(C#N)c1=O	none (no result: mHtt clearance, D1 allo mod)
FC(F)(F)c1nc2ncc(Cl)cc2[nH]1	none (no result: mHtt clearance)

Source: PubChem
